Source: PubChem BioAssay AID1230 (PCMD, 2008)
Out of some 210,000 compounds screened, about 220 (0.1%) were called active.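 The calls were made as follows: active = signal enhancement of 30% or more; inactive = the rest.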 This excerpt belongs to a sample that is enriched for actives.

What follows are compounds tested against E3 ubiquitin-protein ligase Mdm2 (Homo sapiens) (UniProt Q00987) (assay: increase of MDM2 autoubiquitination reporter luminescence – cell-based, 1536-well, MDM2 E3 ligase inhibitor project, primary screen (AID 1230;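 also: higher signal means inhibition of MDM2 E3 ligase activity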)). Settings: cell-based MDM2 ubiquitination luciferase reporter, 2 h; at 5 µM; hits give high values; 0 = plate control, 100 = twice control, blank-subtracted.
Method in brief: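 Test system: mammalian cells stably expressing self-ubiquitinating, self-degrading MDM2 E3–luciferase fusion; Amount: 2000 cells in each well; Medium: DMEM; Schedule: 4 h settle plus 2 h compound, 37 °C; Technique: SteadyLite luciferase luminescence after 15 min room-temperature reagent incubation; Benchmarks: plate control and blank wells.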

E3 ubiquitin-protein ligase Mdm2 (Homo sapiens), sequence (Q00987 whole entry, looked up, the tested form may be a part): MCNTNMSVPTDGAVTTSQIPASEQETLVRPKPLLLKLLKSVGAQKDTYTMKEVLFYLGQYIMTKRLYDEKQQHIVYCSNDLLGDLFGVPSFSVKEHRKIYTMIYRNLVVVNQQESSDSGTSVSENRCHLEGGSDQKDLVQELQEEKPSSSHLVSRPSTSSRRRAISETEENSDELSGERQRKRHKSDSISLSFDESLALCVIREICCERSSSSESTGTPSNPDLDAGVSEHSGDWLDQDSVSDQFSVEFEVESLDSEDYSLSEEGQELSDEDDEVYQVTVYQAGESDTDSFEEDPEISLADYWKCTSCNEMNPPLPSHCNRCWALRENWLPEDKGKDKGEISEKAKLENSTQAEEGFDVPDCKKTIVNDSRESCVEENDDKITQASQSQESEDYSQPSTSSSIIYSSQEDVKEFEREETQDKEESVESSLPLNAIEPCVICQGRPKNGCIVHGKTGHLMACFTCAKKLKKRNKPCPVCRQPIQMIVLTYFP

| Compound | signal enhancement |
| --- | --- |
| CCCCCCCCCCCCN1C(=O)CSC1c1cccnc1 (stereo not drawn) | -5.41% (inactive) |
| CC(C)COC(=O)n1c(=O)oc2ccc(S(=O)(=O)N3CCCCC3)cc21 | -7.89% (inactive) |
| COc1c(N2CCN(C(=S)Nc3ccccc3F)C(C)C2)c(F)cc2c(=O)c(C(=O)O)cn(C3CC3)c12 (stereo not drawn) | 0.25% (inactive) |
| N#CC1=C(N)Oc2c(ccc3cccnc23)C1c1ccncc1 (stereo not drawn) | -12.4% (inactive) |
| CC(C)(C)CN1C(=O)C(=O)NC[C@H]1Cc1cccc2ccccc12 | -5.59% (inactive) |
| C/C(=N\NC(N)=S)c1ccncc1 | -0.15% (inactive) |
| CC1(C)CCSC(/C=C/c2ccccc2)=N1 | 3.53% (inactive) |
| CC(=O)N1N=C(c2ccncc2)OC1(Cc1ccccc1)Cc1ccccc1 | -11.4% (inactive) |
| Clc1ccc(C[n+]2cc(-c3ccccc3)n3c2CCC3)cc1 | -18.4% (inactive) |
| CC(C)(C)c1cc(P(=O)(c2ccccc2)c2ccccc2)ccc1O | -14% (inactive) |
| COc1ccc(OCC(O)CNCCNc2nccc(C(F)(F)F)n2)cc1 (stereo not drawn) | -12.4% (inactive) |
| COc1ccc(NC(=O)/C(Cl)=C(/Cl)S(=O)Cc2ccc(C)cc2)cn1 (stereo not drawn) | 72.4% (active) |
| Cc1cc(SCC(=O)c2ccccc2)nc(SCC(=O)c2ccccc2)n1 | -22.4% (inactive) |
| O=C(NCCCN1CCN(c2ccccc2F)CC1)C1CCC(=O)N1C1CCCCC1 (stereo not drawn) | -15.4% (inactive) |
| O=S(=O)(c1ccccc1)N1CN(Cc2ccc(F)cc2)c2nc3ccccc3nc21 | -0.23% (inactive) |
| Cc1nc(-c2ccccc2)sc1-c1nnc(C2CC2)o1 | -9.04% (inactive) |
| O=C1NNC(c2ccccc2)=N/C1=C\c1ccc(Cl)cc1 | -9.72% (inactive) |
| Clc1cccc(CN2COc3c(cc(Cl)c4cccnc34)C2)c1 | 46.8% (active) |
| COc1ccc(NC2=CC(=S)NC(C)(C)C2)cc1 | -2.53% (inactive) |
| O=C(Nc1ccc(F)cc1)c1cc2c(s1)CCCC2 | -16.8% (inactive) |
| CCN(CC)CCn1cnc2c1c(=O)n(CCOC(=O)c1cc(OC)c(OC)c(OC)c1)c(=O)n2C | 2.01% (inactive) |

| Compound | signal enhancement |
| --- | --- |
| CCS(=O)(=O)c1cc([N+](=O)[O-])c(Sc2ccccc2N)s1 | -43.9% (inactive) |
| Cc1ccc(NC(=O)OCc2cncs2)cc1 | -21.3% (inactive) |
| COC(=O)/C=C(\Oc1ccccc1)C1(O)CCCCC1 | -12% (inactive) |
| CCOC(=O)CC1C(=O)NCCN1c1nc2c(C)cccn2c(=O)c1/C=C1\SC(=S)N(C(C)CC)C1=O (stereo not drawn) | -24.8% (inactive) |
| Cc1cc(C)cc(OCC(=O)NNC(=O)CCN2C(=O)c3ccccc3C2=O)c1 | 31.1% (active) |
| O=C(CCCCCN1C(=O)c2cccc3cccc(c23)C1=O)NCc1ccco1 | -8.79% (inactive) |
| Cn1nc(C(C)(C)C)c(NC(=O)c2sccc2Cl)c1C(C)(C)C | -2.73% (inactive) |
| COc1cc(C(CCN2CCN(c3ccccc3)CC2)c2c(OC)cc(OC)c3ccc(=O)oc23)cc(OC)c1OC (stereo not drawn) | 17.2% (inactive) |
| C/C(=N/Nc1nc(-c2ccccc2)c(CC(=O)O)s1)c1ccccc1 | -20.1% (inactive) |
| CCCc1nc2c(c(=O)c3ccccc3n2C)c(=O)n1-c1cc(C)cc(C)c1 | -9.46% (inactive) |
| Cc1noc(C)c1-c1nc(CSc2ccc(Cl)cc2)no1 | -16.2% (inactive) |
| O=C(CNCc1ccc(Cl)cc1)Nc1cccc(C(=O)O)c1 | 35.7% (active) |
| O=C(NNC(=S)Nc1ccc(F)cc1)[C@H]1C[C@@H]1c1ccccc1 | -1.61% (inactive) |
| COc1ccc(/C=C/C(=O)Nc2cccnc2)cc1OC | -3.38% (inactive) |
| Cc1cccc(N2CCN(Cc3nc(C4CC4)no3)CC2)n1 | 2.81% (inactive) |
| Clc1ccc(-c2cc(-c3ccccn3)on2)c(Cl)c1 | -77.9% (inactive) |
| O=C(CCl)Nc1cccc(CP(=O)(c2ccccc2)c2ccccc2)c1 | -14.8% (inactive) |
| CCNc1nc(NCC)nc(N/N=C/c2ccc(O)c(OC)c2)n1 | -10% (inactive) |
| COc1cc(C=O)ccc1Oc1nnnn1-c1ccccc1 | -12.6% (inactive) |
| CSc1nnnn1-c1c(C)cc(C)cc1C | -3.25% (inactive) |
| CCOC(=O)Cn1c(N)c(C(=O)OC)sc1=S | -0.11% (inactive) |

| Compound | signal enhancement |
| --- | --- |
| Cc1ccc(Oc2nc(-c3ccccn3)nc3ccccc23)cc1 | -1.85% (inactive) |
| CC(=O)N(OCc1ccc(OC(C)C)c(Cl)c1)C(C)=O | -12.5% (inactive) |
| Clc1ccc(C[n+]2cc(-c3ccc(Cl)cc3)n3c2CCC3)cc1 | -12.4% (inactive) |
| CCOC(=O)C1CCN(C(=O)Nc2ccc(C)c(Cl)c2)CC1 | -11.1% (inactive) |
| Cc1cc(C)nc(SCc2cn3c(C)cc(C)nc3n2)n1 | -13.6% (inactive) |
| CCOC(=O)c1oc2c(CN3CCN(CCO)CC3)c(O)c(CC)cc2c(=O)c1-c1nc2ccccc2s1 | -10.7% (inactive) |
| O=C1N=C(N2CCc3ccccc3C2)S/C1=C\c1ccc(O)cc1 | -10.4% (inactive) |
| O=c1cc(CCl)nc2scc(-c3ccccc3)n12 | -0.33% (inactive) |
| N/C(=N\OC(=O)Nc1ccccc1)c1ccno1 | -4.12% (inactive) |
| CCn1c(SCC(=O)N/N=C/c2ccncc2)nc2ccccc21 | -15.7% (inactive) |
| CC(C)C[C@H](CO)Nc1nc(N(C)c2cccc(Cl)c2)c2ncn(C(C)C)c2n1 | 10% (inactive) |
| CS(=O)(=O)c1ccc(Cl)c(NC(=O)Nc2ccccc2)c1 | -9.46% (inactive) |
| O=C(Nc1nnc(-c2ccc(Cl)cc2)o1)c1ccccc1Br | 108% (active) |
| Cc1ccc(S(=O)(=O)NC(=O)N2CCCN(Cc3ccc(F)cc3)CC2)cc1 | -8.58% (inactive) |
| O=C(Nc1ccc(N2CCOCC2)nc1)c1c(F)cccc1F | -15% (inactive) |
| Nc1nc(NCC2CCCO2)nc(Nc2ccccc2F)c1[N+](=O)[O-] (stereo not drawn) | 1.79% (inactive) |
| O=S(=O)(c1ccc(NC(=S)NN=C(C2CC2)C2CC2)cc1)N1CCOCC1 | -6.04% (inactive) |
| CC(=O)c1ccc(S(=O)(=O)N2CCN(C(=O)/C=C/c3ccc4ccccc4n3)CC2)cc1 | -8.84% (inactive) |
| Cc1cc(NC(=O)OC(C)C)ccc1-c1ccc(NC(=O)OC(C)C)cc1C | 0.08% (inactive) |
| O=C(CSc1nnnn1-c1ccc(O)cc1)c1ccc(F)cc1 | -12.1% (inactive) |
| CN(c1ccc(OCC(=O)NC2=NCCS2)cc1)S(=O)(=O)c1ccc(F)cc1 | -0.06% (inactive) |
